Assays:
NCI-H522 [1] = assay: Cytotoxicity against human NCI-H522 cells; type: cell-based
Outline: (§1)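 NCI 60 human tumour cell line screen, second stage at five concentrations (100, 10, 1.0, 0.1 and 0.01 μM). Continuous drug exposure for 48 h, with cell growth estimated by sulforhodamine B protein staining. GI50 is the drug concentration giving a 50% reduction in net protein increase relative to control cells over the incubation.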

OVCAR-4 [2] = assay: Cytotoxicity against human OVCAR4 cells; type: cell-based; outline: as §1
Hs-578T [3] = assay: Cytotoxicity against human Hs578T cells; type: cell-based; outline: as §1
MCF7 [4] = assay: Cytotoxicity against human MCF7 cells; type: cell-based; outline: as §1
SK-MEL-2 [5] = assay: Anticancer activity against human SK-MEL-2 cells after 48 hrs by sulforhodamine B assay; type: functional; details: SK-MEL-2, 48 h
Outline: (§2)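 NCI 60-cell-line in vitro screen, second stage: five concentration levels (100, 10, 1.0, 0.1 and 0.01 μM) with 48 h continuous drug exposure. Cell growth was estimated by sulforhodamine B protein staining. GI50 is the drug concentration that gives a 50% reduction in net protein increase relative to control cells over the incubation.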

A549 [6] = assay: Cytotoxicity against human A549 cells; type: cell-based; outline: as §1
SK-MEL-2 [7] = assay: Cytotoxicity against human SK-MEL-2 cells; type: cell-based; outline: as §1
SNB-75 [8] = assay: Anticancer activity against human SNB75 cells after 48 hrs by sulforhodamine B assay; type: functional; details: SNB-75, 48 h
Outline: (§3)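 NCI 60-cell-line screen, second stage. Five concentration levels (100, 10, 1.0, 0.1 and 0.01 μM), 48 h continuous drug exposure. Cell growth was estimated by sulforhodamine B protein staining. GI50 is the concentration giving a 50% reduction in net protein increase relative to control cells over the drug incubation. Compounds entered this stage after an earlier single-dose screen.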

BT-549 [9] = assay: Anticancer activity against human BT549 cells after 48 hrs by sulforhodamine B assay; type: functional; details: BT-549, 48 h; outline: as §2
HOP-62 [10] = assay: Anticancer activity against human HOP62 cells after 48 hrs by sulforhodamine B assay; type: functional; details: HOP-62, 48 h; outline: as §2
RPMI-8226 [11] = assay: Anticancer activity against human RPMI8226 cells after 48 hrs by sulforhodamine B assay; type: functional; details: RPMI-8226, 48 h; outline: as §2
OVCAR-8 [12] = assay: Anticancer activity against human OVCAR8 cells after 48 hrs by sulforhodamine B assay; type: functional; details: OVCAR-8, 48 h; outline: as §2
MDA-MB-468 [13] = assay: Anticancer activity against human MDA-MB-468 cells after 48 hrs by sulforhodamine B assay; type: functional; details: MDA-MB-468, 48 h; outline: as §2
RPMI-8226 [14] = assay: Cytotoxicity against human RPMI8226 cells; type: cell-based; outline: as §1
RXF 393 [15] = assay: Cytotoxicity against human RXF393 cells; type: cell-based; outline: as §1
UO-31 [16] = assay: Cytotoxicity against human UO31 cells; type: cell-based
Outline: (§4)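 NCI 60 human tumour cell line screen; five concentration levels (100, 10, 1.0, 0.1 and 0.01 μM), 48 h continuous drug exposure. Cell growth estimated by sulforhodamine B (SRB) protein staining. GI50 taken as the drug concentration giving a 50% reduction in net protein increase relative to control cells over the incubation.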

MDA-MB-435 [17] = assay: Anticancer activity against human MDA-MB-435 cells after 48 hrs by sulforhodamine B assay; type: functional; details: MDA-MB-435, 48 h; outline: as §2
T47D [18] = assay: Cytotoxicity against human T47D cells; type: cell-based; outline: as §4
K562 [19] = assay: Anticancer activity against human K562 cells after 48 hrs by sulforhodamine B assay; type: functional; details: K562, 48 h; outline: as §2
MDA-MB-468 [20] = assay: Cytotoxicity against human MDA-MB-468 cells; type: cell-based; outline: as §1
SN12C [21] = assay: Cytotoxicity against human SN12C cells; type: cell-based; outline: as §4
NCI-H23 [22] = assay: Cytotoxicity against human NCI-H23 cells; type: cell-based; outline: as §1
HOP-92 [23] = assay: Cytotoxicity against human HOP92 cells; type: cell-based; outline: as §1
NCI/ADR-RES [24] = assay: Cytotoxicity against human NCI/ADR-RES cells; type: cell-based; outline: as §1
NCI/ADR-RES [25] = assay: Anticancer activity against human NCI/ADR-RES cells after 48 hrs by sulforhodamine B assay; type: functional; outline: as §2
NCI-H226 [26] = assay: Cytotoxicity against human NCI-H226 cells; type: cell-based; outline: as §1
NCI-H522 [27] = assay: Anticancer activity against human NCI-H522 cells after 48 hrs by sulforhodamine B assay; type: functional; details: NCI-H522, 48 h; outline: as §2
NCI-H23 [28] = assay: Anticancer activity against human NCI-H23 cells after 48 hrs by sulforhodamine B assay; type: functional; details: NCI-H23, 48 h; outline: as §2
MDA-MB-435 [29] = assay: Cytotoxicity against human MDA-MB-435 cells; type: cell-based; outline: as §1
786-0 [30] = assay: Cytotoxicity against human 786-0 cells; type: cell-based; outline: as §1
SNB-75 [31] = assay: Cytotoxicity against human SNB75 cells; type: cell-based; outline: as §4
U-251 [32] = assay: Cytotoxicity against human U251 cells; type: cell-based; outline: as §4
SW-620 [33] = assay: Anticancer activity against human SW620 cells after 48 hrs by sulforhodamine B assay; type: functional; details: SW-620, 48 h; outline: as §3
ACHN [34] = assay: Cytotoxicity against human ACHN cells; type: cell-based; outline: as §1
LOX IMVI [35] = assay: Cytotoxicity against human LOXIMVI cells; type: cell-based; outline: as §1
OVCAR-8 [36] = assay: Cytotoxicity against human OVCAR8 cells; type: cell-based; outline: as §1
HOP-62 [37] = assay: Cytotoxicity against human HOP62 cells; type: cell-based; outline: as §1
OVCAR-4 [38] = assay: Anticancer activity against human OVCAR4 cells after 48 hrs by sulforhodamine B assay; type: functional; details: OVCAR-4, 48 h; outline: as §2
U-251 [39] = assay: Anticancer activity against human U251 cells after 48 hrs by sulforhodamine B assay; type: functional; details: U-251, 48 h; outline: as §3
UO-31 [40] = assay: Anticancer activity against human UO31 cells after 48 hrs by sulforhodamine B assay; type: functional; details: UO-31, 48 h; outline: as §3
CCRF-CEM [41] = assay: Anticancer activity against human CCRF-CEM cells after 48 hrs by sulforhodamine B assay; type: functional; outline: as §2
A549 [42] = assay: Anticancer activity against human A549 cells after 48 hrs by sulforhodamine B assay; type: functional; details: A549, 48 h; outline: as §2
SK-MEL-5 [43] = assay: Cytotoxicity against human SK-MEL-5 cells; type: cell-based; outline: as §1
Hs-578T [44] = assay: Anticancer activity against human Hs578T cells after 48 hrs by sulforhodamine B assay; type: functional; outline: as §2
HCT-116 [45] = assay: Cytotoxicity against human HCT116 cells; type: cell-based; outline: as §1
K562 [46] = assay: Cytotoxicity against human K562 cells; type: cell-based; outline: as §1
HOP-92 [47] = assay: Anticancer activity against human HOP92 cells after 48 hrs by sulforhodamine B assay; type: functional; details: HOP-92, 48 h; outline: as §2
RXF 393 [48] = assay: Anticancer activity against human RXF393 cells after 48 hrs by sulforhodamine B assay; type: functional; details: RXF 393, 48 h; outline: as §2
LOX IMVI [49] = assay: Anticancer activity against human LOXIMVI cells after 48 hrs by sulforhodamine B assay; type: functional; outline: as §2
HCT-116 [50] = assay: Anticancer activity against human HCT116 cells after 48 hrs by sulforhodamine B assay; type: functional; details: HCT-116, 48 h; outline: as §2
ACHN [51] = assay: Anticancer activity against human ACHN cells after 48 hrs by sulforhodamine B assay; type: functional; outline: as §2
BT-549 [52] = assay: Cytotoxicity against human BT549 cells; type: cell-based; outline: as §1
HCT-15 [53] = assay: Cytotoxicity against human HCT15 cells; type: cell-based; outline: as §1
SNB-19 [54] = assay: Cytotoxicity against human SNB19 cells; type: cell-based; outline: as §4
SNB-19 [55] = assay: Anticancer activity against human SNB19 cells after 48 hrs by sulforhodamine B assay; type: functional; details: SNB-19, 48 h; outline: as §2
SW-620 [56] = assay: Cytotoxicity against human SW620 cells; type: cell-based; outline: as §4
NCI-H460 [57] = assay: Cytotoxicity against human NCI-H460 cells; type: cell-based; outline: as §1
SN12C [58] = assay: Anticancer activity against human SN12C cells after 48 hrs by sulforhodamine B assay; type: functional; outline: as §2
786-0 [59] = assay: Anticancer activity against human 786-0 cells after 48 hrs by sulforhodamine B assay; type: functional; details: 786-0, 48 h; outline: as §2
SK-MEL-5 [60] = assay: Anticancer activity against human SK-MEL-5 cells after 48 hrs by sulforhodamine B assay; type: functional; details: SK-MEL-5, 48 h; outline: as §2
MCF7 [61] = assay: Anticancer activity against human MCF7 cells after 48 hrs by sulforhodamine B assay; type: functional; details: MCF7, 48 h; outline: as §2
T47D [62] = assay: Anticancer activity against human T47D cells after 48 hrs by sulforhodamine B assay; type: functional; outline: as §3
HCT-15 [63] = assay: Anticancer activity against human HCT15 cells after 48 hrs by sulforhodamine B assay; type: functional; details: HCT-15, 48 h; outline: as §2
CCRF-CEM [64] = assay: Cytotoxicity against human CCRF-CEM cells; type: cell-based; outline: as §1
NCI-H226 [65] = assay: Anticancer activity against human NCI-H226 cells after 48 hrs by sulforhodamine B assay; type: functional; details: NCI-H226, 48 h; outline: as §2
NCI-H460 [66] = assay: Anticancer activity against human NCI-H460 cells after 48 hrs by sulforhodamine B assay; type: functional; details: NCI-H460, 48 h; outline: as §2

Cc1ccc(C2=NNC(c3cc(Cc4ccc(O)c(C5CC(c6ccc(C)cc6)=NN5)c4)ccc3O)C2)cc1 (stereo unspecified)
LC50 (NCI-H522 [1]): > 100 µM
LC50 (OVCAR-4 [2]): > 100 µM
LC50 (Hs-578T [3]): > 100 µM
LC50 (MCF7 [4]): 71.8 µM
GI50 (SK-MEL-2 [5]): 5.9 µM
LC50 (A549 [6]): > 100 µM
LC50 (SK-MEL-2 [7]): > 100 µM
GI50 (SNB-75 [8]): 4.98 µM
GI50 (BT-549 [9]): 4.66 µM
GI50 (HOP-62 [10]): 8.64 µM
GI50 (RPMI-8226 [11]): 9.89 µM
GI50 (OVCAR-8 [12]): 6.36 µM
GI50 (MDA-MB-468 [13]): 2.97 µM
LC50 (RPMI-8226 [14]): > 100 µM
LC50 (RXF 393 [15]): > 100 µM
LC50 (UO-31 [16]): > 100 µM
GI50 (MDA-MB-435 [17]): 8.52 µM
LC50 (T47D [18]): > 100 µM
GI50 (K562 [19]): 7.73 µM
LC50 (MDA-MB-468 [20]): > 100 µM
LC50 (SN12C [21]): > 100 µM
LC50 (NCI-H23 [22]): > 100 µM
LC50 (HOP-92 [23]): > 100 µM
LC50 (NCI/ADR-RES [24]): > 100 µM
GI50 (NCI/ADR-RES [25]): 7.39 µM
LC50 (NCI-H226 [26]): > 100 µM
GI50 (NCI-H522 [27]): 3.64 µM
GI50 (NCI-H23 [28]): 5.3 µM
LC50 (MDA-MB-435 [29]): > 100 µM
LC50 (786-0 [30]): > 100 µM
LC50 (SNB-75 [31]): > 100 µM
LC50 (U-251 [32]): > 100 µM
GI50 (SW-620 [33]): 7.96 µM
LC50 (ACHN [34]): > 100 µM
LC50 (LOX IMVI [35]): > 100 µM
LC50 (OVCAR-8 [36]): > 100 µM
LC50 (HOP-62 [37]): > 100 µM
GI50 (OVCAR-4 [38]): 5.36 µM
GI50 (U-251 [39]): 5.84 µM
GI50 (UO-31 [40]): 4.29 µM
GI50 (CCRF-CEM [41]): 3.85 µM
GI50 (A549 [42]): 6.84 µM
LC50 (SK-MEL-5 [43]): 31.7 µM
GI50 (Hs-578T [44]): 5.58 µM
LC50 (HCT-116 [45]): 55.2 µM
LC50 (K562 [46]): > 100 µM
GI50 (HOP-92 [47]): 8.28 µM
GI50 (RXF 393 [48]): 4.18 µM
GI50 (LOX IMVI [49]): 7.38 µM
GI50 (HCT-116 [50]): 4.11 µM
GI50 (ACHN [51]): 5.56 µM
LC50 (BT-549 [52]): > 100 µM
LC50 (HCT-15 [53]): > 100 µM
LC50 (SNB-19 [54]): > 100 µM
GI50 (SNB-19 [55]): 6.89 µM
LC50 (SW-620 [56]): > 100 µM
LC50 (NCI-H460 [57]): > 100 µM
GI50 (SN12C [58]): 8.84 µM
GI50 (786-0 [59]): 8.39 µM
GI50 (SK-MEL-5 [60]): 1.76 µM
GI50 (MCF7 [61]): 3.3 µM
GI50 (T47D [62]): 4.61 µM
GI50 (HCT-15 [63]): 3.64 µM
LC50 (CCRF-CEM [64]): > 100 µM
GI50 (NCI-H226 [65]): 8.28 µM
GI50 (NCI-H460 [66]): 4.88 µM

Source: ChEMBL document CHEMBL1782042, “Efficient microwave-assisted synthesis and antitumor activity of novel 4,4'-methylenebis[2-(3-aryl-4,5-dihydro-1H-pyrazol-5-yl)phenols]” (Eur J Med Chem, 2011)
